# TRPC4 block: inhibitors of mouse TRPC4 channel, primary screen, Fluo4 calcium, HEK293 TRPC4beta/mu-opioid cells; B-score at 10 µM; Short transient receptor potential channel 4 (Mus musculus), Q9QUQ5; 300,000 tested, 0.39% active; DAMGO-evoked Fluo4 calcium flux; stronger effect = lower value; AID 2247, 2010;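 active means B-score over 3 SD under the library average, no early fluorescence shift, positive overall ratio signal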
# Target sequence (Q9QUQ5 whole entry, looked up): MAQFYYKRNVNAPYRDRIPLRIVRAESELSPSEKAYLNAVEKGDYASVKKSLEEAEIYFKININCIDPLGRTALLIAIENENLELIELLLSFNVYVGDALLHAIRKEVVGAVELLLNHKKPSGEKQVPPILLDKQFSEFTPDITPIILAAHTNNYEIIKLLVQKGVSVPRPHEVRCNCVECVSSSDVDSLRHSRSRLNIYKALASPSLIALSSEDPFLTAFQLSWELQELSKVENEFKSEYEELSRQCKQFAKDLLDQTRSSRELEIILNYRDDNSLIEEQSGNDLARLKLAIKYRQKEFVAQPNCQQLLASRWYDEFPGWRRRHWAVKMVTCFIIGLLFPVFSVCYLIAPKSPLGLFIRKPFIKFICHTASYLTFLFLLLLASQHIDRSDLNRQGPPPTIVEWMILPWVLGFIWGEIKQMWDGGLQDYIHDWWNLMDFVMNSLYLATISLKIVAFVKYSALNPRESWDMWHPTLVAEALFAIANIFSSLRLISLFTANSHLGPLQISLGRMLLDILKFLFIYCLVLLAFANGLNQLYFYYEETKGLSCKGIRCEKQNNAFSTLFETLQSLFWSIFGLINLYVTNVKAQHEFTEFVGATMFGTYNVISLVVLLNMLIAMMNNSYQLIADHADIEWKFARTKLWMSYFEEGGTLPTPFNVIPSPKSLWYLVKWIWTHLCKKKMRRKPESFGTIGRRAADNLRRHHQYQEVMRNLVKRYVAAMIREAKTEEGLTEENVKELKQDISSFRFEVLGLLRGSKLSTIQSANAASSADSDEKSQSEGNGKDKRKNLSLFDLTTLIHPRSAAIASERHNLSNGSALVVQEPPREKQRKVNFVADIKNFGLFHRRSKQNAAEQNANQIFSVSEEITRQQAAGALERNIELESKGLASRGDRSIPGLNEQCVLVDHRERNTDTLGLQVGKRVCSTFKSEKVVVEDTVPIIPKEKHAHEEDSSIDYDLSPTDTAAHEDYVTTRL
#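 Material: HEK293 cells with stable TRPC4beta plus mu-opioid receptor expression; probe or stimulus: DAMGO in two steps, submaximal then maximal; technique: Fluo4 calcium fluorescence by kinetic imaging, 5 s 1 Hz baseline; measure: integrated fluorescence ratio relative to baseline, converted to per-well B score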
# TRPC4 agonist: activators of mouse TRPC4 channel, primary screen, Fluo4 calcium, HEK293 TRPC4beta/mu-opioid cells | AID 2237, 2010 | B-score at 10 µM | Fluo4 calcium fluorescence; stronger effect = higher value | 310,000 tested, 0.49% active;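 active means B-score above 5 SD of library B-scores, and initial fluorescence ratio not above library mean plus 5 SD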;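 further: positive B-score marks a calcium rise read as TRPC4 activation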
#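 Material: TRPC4beta and mu-opioid receptor HEK293 stable cells | Incubation: 45 min room-temperature Fluo4 loading, 110 s read | Detection: Kinetic Fluo4 calcium fluorescence | Measure: Integrated baseline-normalised fluorescence ratio, converted to per-well B score | Benchmarks: Low control buffer alone, high control maximal DAMGO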
# TRPC6 act: mouse TRPC6 channel activators, primary screen, cell-based, HEK293, membrane potential dye. HEK293-TRPC6 membrane potential dye fluorescence; stronger effect = higher value. Short transient receptor potential channel 6 (Mus musculus), Q61143. 310,000 tested, 0.13% active. B-score at 10 µM;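 active means B-score of the integrated fluorescence ratio above library mean plus 3 SD, and starting fluorescence ratio within library mean plus 5 SD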;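 further: higher score means more depolarization so channel activation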
# TRPC6 inhibitor: mouse TRPC6 channel inhibitors, primary screen, cell-based, HEK293, membrane potential dye. ACh-evoked depolarization; stronger effect = lower value. B-score at 10 µM. 310,000 tested, 1.1% active. Short transient receptor potential channel 6 (Mus musculus), Q61143;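 active means B-score under library mean minus 3 SD, initial fluorescence not abnormally high, positive integrated signal ratio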;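 further: B-score derived from integrated fluorescence ratio over the kinetic read; more negative B-score means stronger inhibition of depolarization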
# TRPC4 PAM: positive allosteric modulators of TRPC4, primary screen, cell-based, mouse TRPC4beta, HEK293 mu-opioid, Fluo-4 calcium; Short transient receptor potential channel 4 (Mus musculus), Q9QUQ5; DAMGO EC20, Fluo-4 Ca2+ flux; stronger effect = higher value; B-score at 10 µM; 310,000 tested, 0.42% active; AID 2227, 2009;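 active means B-score of calcium response area above 5 SD of library B-scores, with initial fluorescence ratio within 5 SD of library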;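 further: B-score of integrated fluorescence ratio over time as area under calcium response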
# Starred values were filed as active, the others as inactive; i = inactive. A selection: hits, their analogues and other compounds. The true share with any hit is near 2.3%.
SMILES,TRPC4 block,TRPC4 agonist,TRPC6 act,TRPC6 inhibitor,TRPC4 PAM
Cc1cc(Nc2ccccc2)nc(NCc2ccccc2)n1,-6*,i,i,i,i
CCN(CC)CCCOc1ccc(Cl)c(Cl)c1,i,46*,i,i,24*
Cc1noc(/C=C/c2cccs2)c1S(=O)(=O)N1CCC(C(=O)NCCCN2CCCC(C)C2)CC1 (stereo not given),i,i,i,i,10*
Cc1sc(NC(=O)c2ccco2)c(C(c2ccc(F)cc2)N2CCN(C)CC2)c1C (stereo not given),i,i,i,i,34*
O=Cc1[nH]c2ccccc2c1N(C(=O)CCl)c1ccc([N+](=O)[O-])cc1,i,45*,i,i,i
COC(=O)c1cc(N2CCN(C)CC2)nc2ccccc12,i,i,i,i,17*
CC(C)(C)C(=O)Nc1ccc(S(=O)(=O)N2CCCC2)cc1,i,i,i,i,i
CCOC(=O)c1c(NC(=O)CN2C(=O)C(=O)N(CC(C)C)C2=O)sc(C)c1CC,i,i,i,i,i
Cc1ccc(S(=O)(=O)Nc2ccc3c(c2)c2c(n3S(=O)(=O)c3ccc(C)cc3)CCCC2=O)cc1,i,i,i,i,i
O=C(NC1CCCCCC1)C1CCC(=O)N(Cc2ccccc2F)C1 (stereo not given),i,i,i,i,i
CCc1noc(C)c1C(=O)Nc1ccc(S(=O)(=O)N2CCCCC2)cc1,i,i,i,i,i
O=c1[nH]c(SCc2ccc(F)cc2Cl)nc2ccccc12,i,i,i,i,i
Cc1ccc(NC(=O)CSCC(=O)Nc2nnc(C)s2)cc1,i,i,i,i,i
Cc1ccc(Sc2c([N+](=O)[O-])ncn2C)cc1,i,i,i,i,i
COc1cccc(CNc2cnc3ccccc3c2)c1O,i,i,i,i,i
COc1ccc(CCC(C)NCC2CCCCC2)cc1 (stereo not given),-7*,i,i,i,i
Cc1cc(C)n(C(=O)/C(C#N)=N/Nc2cc(Cl)cc(Cl)c2)n1,i,i,i,-6.52*,i
CC1=CC(=O)C=C(C)C1=NOS(=O)(=O)c1ccccc1,i,i,i,i,i
O=C(CN1CCN(Cc2ccccc2Cl)CC1)N=Nc1c(O)[nH]c2ccccc12,-6*,i,i,i,i
CC(=O)N1CCN(c2nc(CC(C)C)c3c(c2C#N)CCC3)CC1,i,i,i,i,i
CCCCOC(=O)c1ccc(NC(=O)c2ccoc2C)cc1,i,i,i,i,i
NC(=S)N/N=C1/CCSc2ccc3ccccc3c21,i,i,i,i,17*
COc1ccc(CNC(=O)COC(=O)C2CCN(S(=O)(=O)c3ccccc3C(F)(F)F)CC2)cc1,i,i,i,i,i
O=C(NC1CCCCC1)N1CCCC(c2nc(-c3cccs3)no2)C1 (stereo not given),i,i,i,i,i
O=S(=O)(NC1CCCCC1N1CCN(c2ccccc2F)CC1)c1ccc(Cl)cc1 (stereo not given),i,i,i,i,12*
C=CCn1c(SCC(=O)N2CCCCC2)nnc1-c1ccncc1,i,75*,i,i,i
O=C(NCc1ccc(Cl)cc1)C1CCCN1C(=O)Nc1ccccc1 (stereo not given),i,i,i,i,i
Cc1onc(-c2ccccc2Cl)c1C(=O)N1CCN(C/C=C/c2ccccc2)CC1,i,101*,i,i,i
COc1ccc(Cn2nnnc2C(c2cc3cc(C)ccc3[nH]c2=O)N2CCN(C)CC2)cc1 (stereo not given),-7*,i,i,i,i

# Screening data as filed in PubChem BioAssay.
